Where a chain is given by its changes, count along the chain named. The source made the active and inactive calls. No cut-off for these calls is given here.
Tests used:
Format in all cases: cell-based
[1] = test system: T1, Transient receptor potential cation channel subfamily V member 2 (Mus musculus), Q9WTR1 [F467A]; assay: Antagonist activity at mouse TRPV2 F467A mutant expressed in HEK293T cells assessed as inhibition of 2-APB evoked currents at -60 mV holding potential by whole-cell patch clamp assay
T1 sequence (whole entry): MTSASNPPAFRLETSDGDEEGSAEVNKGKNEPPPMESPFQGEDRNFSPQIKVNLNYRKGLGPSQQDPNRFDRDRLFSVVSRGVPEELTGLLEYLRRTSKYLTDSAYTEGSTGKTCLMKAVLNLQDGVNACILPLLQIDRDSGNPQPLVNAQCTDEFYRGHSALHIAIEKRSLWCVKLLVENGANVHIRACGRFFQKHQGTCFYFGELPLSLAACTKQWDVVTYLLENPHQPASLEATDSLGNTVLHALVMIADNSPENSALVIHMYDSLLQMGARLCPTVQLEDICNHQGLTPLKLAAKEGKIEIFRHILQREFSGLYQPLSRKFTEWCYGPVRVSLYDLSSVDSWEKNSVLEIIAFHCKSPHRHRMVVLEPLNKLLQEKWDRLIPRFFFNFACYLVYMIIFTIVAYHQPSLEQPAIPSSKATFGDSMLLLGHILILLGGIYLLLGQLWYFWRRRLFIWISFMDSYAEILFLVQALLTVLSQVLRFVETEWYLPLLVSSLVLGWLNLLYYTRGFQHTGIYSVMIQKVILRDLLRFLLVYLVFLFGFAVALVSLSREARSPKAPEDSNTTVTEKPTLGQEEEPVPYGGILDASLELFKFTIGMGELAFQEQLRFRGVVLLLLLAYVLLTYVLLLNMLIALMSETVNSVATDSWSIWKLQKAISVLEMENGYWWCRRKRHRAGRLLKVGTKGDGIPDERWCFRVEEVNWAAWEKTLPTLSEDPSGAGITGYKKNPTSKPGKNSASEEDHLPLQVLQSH
In short: (§1)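 Whole-cell voltage clamp of transiently transfected HEK293T cells co-expressing GFP, recorded 36-96 h post-transfection. Hold -60 mV; pipettes 3-7 MΩ. Bath 165 mM NaCl, 10 mM HEPES pH 7.3; pipette 140 mM KCl, 10 mM HEPES pH 7.3. Room temperature (~25 °C). IC50 from Hill fits of I/I0, the current ratio after vs before inhibitor; mean ± SEM.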

[2] = test system: Transient receptor potential cation channel subfamily V member 1 (Mus musculus), Q704Y3 [S513F,T551L]; assay: Antagonist activity at mouse TRPV1 S513F/T551L double mutant expressed in HEK293T cells assessed as inhibition of 2-APB evoked currents at 0.3 to 10 uM at -60 mV holding potential by whole-cell patch clamp assay; in short: as §1
[3] = molecular target: T2, Transient receptor potential cation channel subfamily V member 2 (Mus musculus) (UniProt Q9WTR1); assay: Antagonist activity at mouse TRPV2 expressed in HEK293T cells assessed as inhibition of 2-APB evoked currents at -60 mV holding potential by whole-cell patch clamp assay; in short: as §1
T2 sequence (whole entry): T1 sequence (whole entry) with A467F

[4] = molecular target: Transient receptor potential cation channel subfamily V member 4 (Mus musculus) (UniProt Q9EPK8); assay: Antagonist activity at mouse TRPV4 expressed in HEK293T cells assessed as inhibition of GSK-1016790A evoked currents at 3 to 10 uM -60 mV holding potential by whole-cell patch clamp assay; in short: as §1
[5] = test system: Transient receptor potential cation channel subfamily V member 1 (Mus musculus), Q704Y3 [T551L]; assay: Antagonist activity at mouse TRPV1 T551L mutant expressed in HEK293T cells assessed as inhibition of 2-APB evoked currents at > 1 uM at -60 mV holding potential by whole-cell patch clamp assay; in short: as §1
[6] = molecular target: Transient receptor potential cation channel subfamily V member 1 (Mus musculus) (UniProt Q704Y3); assay: Antagonist activity at mouse TRPV1 expressed in HEK293T cells assessed as inhibition of 2-APB evoked currents at 3 to 10 uM -60 mV holding potential by whole-cell patch clamp assay; in short: as §1
Transient receptor potential cation channel subfamily V member 1 (Mus musculus), sequence (Q704Y3 whole entry): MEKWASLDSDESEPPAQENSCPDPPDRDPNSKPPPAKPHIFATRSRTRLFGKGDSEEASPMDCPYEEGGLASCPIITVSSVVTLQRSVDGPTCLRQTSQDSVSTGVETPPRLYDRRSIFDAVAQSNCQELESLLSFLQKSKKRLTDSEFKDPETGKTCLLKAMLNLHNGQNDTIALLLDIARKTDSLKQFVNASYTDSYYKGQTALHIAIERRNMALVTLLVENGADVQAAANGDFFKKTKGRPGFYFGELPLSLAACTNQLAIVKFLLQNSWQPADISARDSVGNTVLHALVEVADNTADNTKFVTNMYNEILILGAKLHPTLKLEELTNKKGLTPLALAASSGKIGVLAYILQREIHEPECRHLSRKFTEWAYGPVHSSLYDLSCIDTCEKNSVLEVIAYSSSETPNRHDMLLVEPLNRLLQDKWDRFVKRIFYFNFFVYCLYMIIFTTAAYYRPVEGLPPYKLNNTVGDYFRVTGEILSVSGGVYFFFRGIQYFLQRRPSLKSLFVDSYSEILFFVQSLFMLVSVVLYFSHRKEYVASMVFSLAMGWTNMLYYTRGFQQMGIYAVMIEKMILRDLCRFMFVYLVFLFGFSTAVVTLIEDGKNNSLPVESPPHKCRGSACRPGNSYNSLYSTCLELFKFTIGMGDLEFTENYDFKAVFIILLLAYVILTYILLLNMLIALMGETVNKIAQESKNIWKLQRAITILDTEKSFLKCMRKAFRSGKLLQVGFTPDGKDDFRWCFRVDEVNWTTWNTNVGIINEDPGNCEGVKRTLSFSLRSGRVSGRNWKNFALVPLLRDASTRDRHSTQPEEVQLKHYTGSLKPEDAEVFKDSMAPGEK

Transient receptor potential cation channel subfamily V member 1 (Mus musculus), Q704Y3 [T551L], sequence (Q704Y3 whole entry T551L): as the sequence (Q704Y3 whole entry) above, with T551L counted along it
Transient receptor potential cation channel subfamily V member 1 (Mus musculus), Q704Y3 [S513F,T551L], sequence (Q704Y3 whole entry S513F/T551L): as the sequence (Q704Y3 whole entry) above, with S513F, T551L counted along it
Transient receptor potential cation channel subfamily V member 4 (Mus musculus), sequence (Q9EPK8 whole entry): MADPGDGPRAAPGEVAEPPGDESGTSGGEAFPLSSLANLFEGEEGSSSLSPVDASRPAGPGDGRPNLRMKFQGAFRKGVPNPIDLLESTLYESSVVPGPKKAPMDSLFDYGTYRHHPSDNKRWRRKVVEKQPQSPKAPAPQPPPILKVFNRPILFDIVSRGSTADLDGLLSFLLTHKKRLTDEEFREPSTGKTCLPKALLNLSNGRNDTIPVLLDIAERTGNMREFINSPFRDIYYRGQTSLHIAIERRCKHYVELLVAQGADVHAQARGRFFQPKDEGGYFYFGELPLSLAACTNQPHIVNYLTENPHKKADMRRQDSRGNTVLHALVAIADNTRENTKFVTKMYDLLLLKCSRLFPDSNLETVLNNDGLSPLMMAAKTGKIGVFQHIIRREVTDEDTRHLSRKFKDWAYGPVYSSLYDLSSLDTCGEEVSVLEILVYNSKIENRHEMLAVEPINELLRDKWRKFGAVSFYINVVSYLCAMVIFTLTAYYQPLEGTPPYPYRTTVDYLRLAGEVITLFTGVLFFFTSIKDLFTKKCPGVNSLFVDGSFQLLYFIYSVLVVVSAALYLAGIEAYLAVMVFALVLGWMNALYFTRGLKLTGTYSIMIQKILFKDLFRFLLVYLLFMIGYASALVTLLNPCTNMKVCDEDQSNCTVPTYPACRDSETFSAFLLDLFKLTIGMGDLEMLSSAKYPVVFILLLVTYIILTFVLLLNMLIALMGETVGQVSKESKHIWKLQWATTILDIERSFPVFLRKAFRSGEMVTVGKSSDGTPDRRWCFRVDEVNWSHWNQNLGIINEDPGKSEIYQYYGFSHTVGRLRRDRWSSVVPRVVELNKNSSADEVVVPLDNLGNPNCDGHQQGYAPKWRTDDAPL

CCCN(C)c1cc(C(F)(F)F)nc(SCCC(=O)NCc2ccco2)n1 was tested, and the inhibition [1] was “inactive”, the inhibition [2] was “Active” and the inhibition [3] was “Dose-dependent effect”. For the same compound, the inhibition [4] was “inactive”, the inhibition [5] was “Active” and the inhibition [6] was “inactive”.
